Test results from ChEMBL document CHEMBL4184147, “Polyphenolic Phytochemicals in Cancer Prevention and Therapy: Bioavailability versus Bioefficacy” (J Med Chem, 2017).

Columns and labels:
[1] = test system: NCI-H460; test: Cytotoxicity against human NCI-H460 cells assessed as decrease in cell viability after 48 hrs by MTT assay; assay type: functional, cell-based; conditions: NCI-H460, 48 h
[2] = test system: BXPC-3; test: Cytotoxicity against human BxPC3 cells assessed as decrease in cell viability after 48 hrs by MTT assay; assay type: functional, cell-based; conditions: BXPC-3, 48 h
[3] = test system: PANC-1; test: Cytotoxicity against human PANC1 cells assessed as decrease in cell viability after 48 hrs by MTT assay; assay type: functional, cell-based; conditions: PANC-1, 48 h
[4] = Cytotoxicity against human MML1 cells assessed as decrease in cell viability after 48 hrs by MTT assay; assay type: functional, cell-based
[5] = test system: SK-MEL-2; test: Cytotoxicity against human SK-MEL-2 cells assessed as decrease in cell viability after 48 hrs by MTT assay; assay type: functional, cell-based; conditions: SK-MEL-2, 48 h
[6] = test system: MDA-MB-231; test: Cytotoxicity against human MDA-MB-231 cells assessed as cell viability at 6 uM after 48 hrs by MTT assay; assay type: functional; conditions: MDA-MB-231, 48 h, read-out: Activity
[7] = test system: T47D; test: Cytotoxicity against human T47D cells assessed as cell viability at 6 uM after 48 hrs by MTT assay; assay type: functional; conditions: read-out: Activity
[8] = test system: HT-29; test: Cytotoxicity against human HT-29 cells assessed as cell viability at 6 uM after 48 hrs by MTT assay; assay type: functional; conditions: HT-29, 48 h, read-out: Activity
[9] = test system: COLO 201; test: Cytotoxicity against human COLO201 cells assessed as cell viability at 6 uM after 48 hrs by MTT assay; assay type: functional; conditions: COLO 201, 48 h, read-out: Activity
[10] = test system: A549; test: Cytotoxicity against human A549 cells assessed as cell viability at 6 uM after 48 hrs by MTT assay; assay type: functional; conditions: A549, 48 h, read-out: Activity
[11] = test system: NCI-H460; test: Cytotoxicity against human NCI-H460 cells assessed as cell viability at 6 uM after 48 hrs by MTT assay; assay type: functional; conditions: NCI-H460, 48 h, read-out: Activity
[12] = test system: BXPC-3; test: Cytotoxicity against human BxPC3 cells assessed as cell viability at 6 uM after 48 hrs by MTT assay; assay type: functional; conditions: BXPC-3, 48 h, read-out: Activity
[13] = test system: PANC-1; test: Cytotoxicity against human PANC1 cells assessed as cell viability at 6 uM after 48 hrs by MTT assay; assay type: functional; conditions: PANC-1, 48 h, read-out: Activity
[14] = Cytotoxicity against human MML1 cells assessed as cell viability at 6 uM after 48 hrs by MTT assay; assay type: functional; conditions: read-out: Activity
[15] = test system: SK-MEL-2; test: Cytotoxicity against human SK-MEL-2 cells assessed as cell viability at 6 uM after 48 hrs by MTT assay; assay type: functional; conditions: SK-MEL-2, 48 h, read-out: Activity
[16] = test system: U-87 MG; test: Cytotoxicity against human U87 cells assessed as cell viability at 6 uM after 48 hrs by MTT assay; assay type: functional, U-87MG ATCC; conditions: read-out: Activity
[17] = test system: LN-229; test: Cytotoxicity against human LN229 cells assessed as cell viability at 6 uM after 48 hrs by MTT assay; assay type: functional; conditions: LN-229, 48 h, read-out: Activity
[18] = Cmax in mouse at 10 mg/kg, iv by LC-MS/MS method; assay type: ADME, organism-based; parameters: dose 10 mg/kg, route intravenous; conditions: in vivo
Procedure, shortened: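 Mouse iv dosing used polyphenol dissolved in DMSO:ethanol (2:1), with total injected volume never above 30 μL. Plasma levels were measured by previously described methods.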

[19] = Tmax in mouse at 10 mg/kg, iv by LC-MS/MS method; assay type: ADME, organism-based; conditions: in vivo
Procedure, shortened: (§1)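 For IV dosing, compound dissolved in DMSO:ethanol (2:1), total volume no more than 30 μL. For oral dosing, compound given in a self-microemulsifying delivery system (60% surfactant, emulsifier OP:Cremophor EL 1:1; 30% PEG 400; 10% ethyl oleate), total volume no more than 100 μL. Plasma levels measured by previously described methods.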

[20] = Plasma concentration in mouse at 100 mg/kg, po at 60 mins by LC-MS/MS method; assay type: ADME, organism-based; procedure, shortened: as §1
[21] = Plasma concentration in mouse at 10 mg/kg, iv at 60 mins by LC-MS/MS method; assay type: ADME, organism-based; procedure, shortened: as §1
[22] = Cmax in mouse at 100 mg/kg, po by HPLC method; assay type: ADME, organism-based; parameters: dose 100 mg/kg, route oral; conditions: in vivo
Procedure, shortened: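 For oral dosing, polyphenol was dissolved in a self-microemulsifying delivery system: 60% surfactant (emulsifier OP:Cremophor EL 1:1), 30% cosurfactant (PEG 400) and 10% oil (ethyl oleate). Total volume given was never above 100 μL. Plasma levels were quantified by previously described methods.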

[23] = Tmax in mouse at 100 mg/kg, po by HPLC method; assay type: ADME, organism-based; conditions: in vivo
Procedure, shortened: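 Given orally in a self-microemulsifying delivery system (60% surfactant, emulsifier OP:Cremophor EL 1:1; 30% PEG 400 cosurfactant; 10% ethyl oleate oil), total volume no more than 100 μL. Plasma levels measured by previously described methods.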

[24] = Displacement of [3H]resveratrol from Sprague-Dawley rat brain plasma membranes after 1 hr by beta counting method; assay type: cell membranes
[25] = target: Cannabinoid receptor 1 (Homo sapiens, UniProt P21554); test: Displacement of […] from human recombinant CB1 receptor expressed in Chem1 cells after 90 mins by scintillation counting method; assay type: cell-based
Chain of Cannabinoid receptor 1 (P21554 whole entry): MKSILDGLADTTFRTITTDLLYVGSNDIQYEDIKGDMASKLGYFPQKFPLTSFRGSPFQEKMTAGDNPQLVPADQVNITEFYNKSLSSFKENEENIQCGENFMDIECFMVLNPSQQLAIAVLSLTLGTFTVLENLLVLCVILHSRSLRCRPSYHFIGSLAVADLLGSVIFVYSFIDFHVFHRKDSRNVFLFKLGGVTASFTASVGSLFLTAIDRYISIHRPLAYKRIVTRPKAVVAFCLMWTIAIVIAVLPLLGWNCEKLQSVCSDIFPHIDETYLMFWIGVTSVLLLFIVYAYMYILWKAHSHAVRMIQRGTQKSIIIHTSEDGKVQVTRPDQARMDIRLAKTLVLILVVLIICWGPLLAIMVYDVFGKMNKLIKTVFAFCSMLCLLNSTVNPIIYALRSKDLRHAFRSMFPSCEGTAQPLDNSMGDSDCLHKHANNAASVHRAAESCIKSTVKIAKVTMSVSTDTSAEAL

[26] = test system: Lipid bilayer; test: Induction of DOPC/n-decane bilayer property changes assessed as concentration required to double gramicidin-induced quencher influx rate by […]
[27] = test system: U-87 MG; test: Cytotoxicity against human U87 cells assessed as decrease in cell viability after 48 hrs by trypan blue exclusion and LDH release
[28] = test system: T47D; test: Cytotoxicity against human T47D cells assessed as decrease in cell viability after 48 hrs by trypan blue exclusion and LDH release
[29] = test system: A549; test: Cytotoxicity against human A549 cells assessed as decrease in cell viability after 48 hrs by trypan blue exclusion and LDH release; conditions: A549, 48 h
[30] = test system: HT-29; test: Cytotoxicity against human HT-29 cells assessed as decrease in cell viability after 48 hrs by trypan blue exclusion and LDH release; conditions: HT-29, 48 h
[31] = test system: LN-229; test: Cytotoxicity against human LN229 cells assessed as decrease in cell viability after 48 hrs by trypan blue exclusion and LDH release; conditions: LN-229, 48 h
[32] = test system: COLO 201; test: Cytotoxicity against human COLO201 cells assessed as decrease in cell viability after 48 hrs by trypan blue exclusion and LDH release; conditions: COLO 201, 48 h
[33] = test system: MDA-MB-231; test: Cytotoxicity against human MDA-MB-231 cells assessed as decrease in cell viability after 48 hrs by trypan blue exclusion and LDH release; conditions: MDA-MB-231, 48 h

For `O=C(O[C@@H]1Cc2c(O)cc(O)cc2O[C@@H]1c1cc(O)c(O)c(O)c1)c1cc(O)c(O)c(O)c1` [EPIGALOCATECHIN GALLATE], which IC50 [1] is on record?
The IC50 was 18 µM.

And the IC50 [2]?
The IC50 was 33 µM.

And the IC50 [3]?
The IC50 was 62 µM.

What about the IC50 [4] of the same compound?
Its IC50 is 25 µM.

And the IC50 [5]?
The IC50 was 31 µM.

What about the viability at 6 µM [6] of the same compound?
Its viability at 6 µM is 102%.

What about the viability at 6 µM [7] of the same compound?
Its viability at 6 µM is 100%.

And the viability at 6 µM [8]?
Its viability at 6 µM is 96%.

What about the viability at 6 µM [9] of the same compound?
Its viability at 6 µM is 100%.

And the viability at 6 µM [10]?
The viability at 6 µM was 103%.

And the viability at 6 µM [11]?
The viability at 6 µM was 105%.

And the viability at 6 µM [12]?
The viability at 6 µM was 97%.

What about the viability at 6 µM [13] of the same compound?
Its viability at 6 µM is 95%.

And the viability at 6 µM [14]?
The viability at 6 µM was 102%.

What about the viability at 6 µM [15] of the same compound?
Its viability at 6 µM is 99%.

What about the viability at 6 µM [16] of the same compound?
Its viability at 6 µM is 98%.

And the viability at 6 µM [17]?
Its viability at 6 µM is 106%.

What about the Cmax [18] of the same compound?
Its Cmax is 12 µM.

And the Tmax [19]?
The Tmax was 5 min.

And the concentration at 1 h [20]?
The concentration at 1 h was less than 1 µM.

What about the concentration at 1 h [21] of the same compound?
Its concentration at 1 h is less than 1 µM.

And the Cmax [22]?
Its Cmax is 5 µM.

What about the Tmax [23] of the same compound?
The Tmax was 30 min.

What about the Ki [24] of the same compound?
Its Ki is 0.025 to 0.045 µM.

And the Ki [25]?
The Ki was 33.6 µM.

And the Activity [26]?
The Activity was 11.2 µM.

What about the IC50 [27] of the same compound?
Its IC50 is 18 µM.

And the IC50 [28]?
Its IC50 is 57 µM.

And the IC50 [29]?
The IC50 was 29 µM.

And the IC50 [30]?
Its IC50 is 60 µM.

What about the IC50 [31] of the same compound?
Its IC50 is 15 µM.

And the IC50 [32]?
Its IC50 is 38 µM.

What about the IC50 [33] of the same compound?
Its IC50 is 83 µM.
